The values below come from ChEMBL document CHEMBL1667827, “Pyridylmethylthio derivatives as VEGF inhibitors: part 2” (Bioorg Med Chem Lett, 2011).

One series addresses CYP3A4 (Homo sapiens, UniProt P08684). In words: Inhibition of CYP3A4 at 10 uM using testosterone as substrate. Format: ADME. The following applies: probe testosterone. An outline of the steps: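 CYP3A4 inhibition measured as percent inhibition at 10 μM test compound, testosterone as substrate.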
For the next series, the system named is B16. In words: Antitumor activity against mouse B16 cells xenografted in C57BL/6N mouse assessed as tumor growth at 100 mg/kg, po qd for 10 days relative to control. The class given is functional. The following applies: B16, 240 h. Put shortly:
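B16 cell suspension injected subcutaneously under anesthesia into female C57BL/6 mice, six weeks old. Compound suspension given orally once daily; ten days after cell injection, tumors excised and weighed, anti-cancer effect calculated relative to control.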

The next series relates to HUVEC. In words: Antiangiogenic activity in HUVEC assessed as inhibition of VEGF-induced proliferation after 3 days by WST-8 assay. The class given is functional, cell-based. The following applies: Homo sapiens, 72 h. Put shortly: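 HUVEC seeded and incubated 1 day, then VEGF plus test compound added; cell number counted after 3 further days of incubation. Growth rate calculated relative to control; IC50 is concentration giving half inhibition of VEGF-induced proliferation, in nM.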
(In general: Tetrazolium assays rely on reduction of a dye to a coloured formazan, in cell work by metabolically active cells.)

Series [1] relates to Rattus norvegicus. In words: Antiangiogenic activity in Brown Norway rat assessed as inhibition of laser-induced neovascularization incidence rate at 3 mg/kg, po qd for 7 days relative to control. The following applies: 168 h. Format: functional. Put shortly: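 Male Brown Norway rats, eight weeks old, under anesthesia and mydriasis; krypton laser photocoagulation of Bruch's membrane. Compound suspension given orally once daily. Seven days after photocoagulation, fluorescein injected via tail vein, fundus photographed, fluorescence leaks counted; neovascularization incidence rate compared with control.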

Series [2] deals with Rattus norvegicus. Put plainly: Antiinflammatory activity in Lewis rat adjuvant arthritis model assessed as inhibition of paw edema at 10 mg/kg, po qd for 20 days relative to control. Format: functional. The following applies: 480 h.
Series [3] is filed under the species Rattus norvegicus. Put plainly: animal or person. The conditions noted are these: Brown Norway, po, 168 h, read-out: INH.

Sequence of CYP3A4 (P08684 whole entry): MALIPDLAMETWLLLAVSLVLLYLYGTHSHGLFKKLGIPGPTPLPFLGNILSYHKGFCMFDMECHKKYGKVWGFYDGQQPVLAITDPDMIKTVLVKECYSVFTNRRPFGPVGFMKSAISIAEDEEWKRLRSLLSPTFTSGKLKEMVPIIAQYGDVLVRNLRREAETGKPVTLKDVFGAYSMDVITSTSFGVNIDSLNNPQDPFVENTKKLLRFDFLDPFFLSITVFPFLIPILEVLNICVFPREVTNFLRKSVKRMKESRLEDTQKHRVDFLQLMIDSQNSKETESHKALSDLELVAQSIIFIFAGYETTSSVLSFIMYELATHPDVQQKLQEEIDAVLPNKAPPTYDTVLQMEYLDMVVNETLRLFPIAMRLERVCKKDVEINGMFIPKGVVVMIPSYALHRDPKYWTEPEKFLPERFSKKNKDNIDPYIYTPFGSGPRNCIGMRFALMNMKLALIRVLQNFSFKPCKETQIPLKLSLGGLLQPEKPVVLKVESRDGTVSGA

As to `Cc1cc(C)cc(NC(=O)c2cccnc2SCc2ccncc2)c1`, on CYP3A4, testing at 10 µM gave an inhibition of 96%. Regarding `O=C(CNCCCO)Nc1cc(CSc2ncccc2C(=O)Nc2ccc(OC(F)(F)F)cc2)ccn1`, the inhibition in vivo at 100 mg/kg with B16 turned out to be 79%. Further, the inhibition (as a rule, the relative decrease from the control value, in per cent) at 10 µM against CYP3A4 was found to be 33%. In the series on HUVEC, the IC50 (usually the midpoint of a concentration-inhibition curve) came to 26 nM. The like results for `Cc1cc(C)cc(NC(=O)c2cccnc2SCc2cc[n+]([O-])cc2)c1` were, in that order, 76%, 16% and 24 nM. The like results for `Cc1cc(C)cc(NC(=O)c2cccnc2SCc2ccnc(NC(=O)CNCCCO)c2)c1` were, in that order, 77%, 23% and 18 nM. Consider `Cc1cc(C)cc(NC(=O)c2cccnc2SCc2ccnc(Cl)c2)c1`, for which, on CYP3A4, the inhibition at 10 µM is 60%. The IC50 in the series on HUVEC was 12 nM.

Regarding `CNc1cc(CSc2ncccc2C(=O)Nc2cc(C)cc(C)c2)ccn1`, the IC50 with HUVEC was found to be 21 nM. As for `Cc1cc(C)cc(NC(=O)c2cccnc2SCc2ccnc(NC(=O)CNCCN(C)C)c2)c1`, the inhibition in vivo at 3 mg/kg in the series with Rattus norvegicus [1] was 55%. Besides, the inhibition in vivo at 100 mg/kg in the series on B16 amounted to 83%. In addition, in the series on Rattus norvegicus [2], the inhibition in vivo at 10 mg/kg is 70%. The inhibition at 10 µM against CYP3A4 worked out at 14%. In the series with HUVEC, the IC50 was 5.9 nM. As to `CCC(=O)Nc1cc(CSc2ncccc2C(=O)Nc2cc(C)cc(C)c2)ccn1`, the IC50 in the series with HUVEC amounted to 1.8 nM. For `CNC(=O)Nc1cc(CSc2ncccc2C(=O)Nc2ccc(OC(F)(F)F)cc2)ccn1`, the IC50 in the series with HUVEC stood at 20 nM.

In the case of `CC(=O)N(C)c1cc(CSc2ncccc2C(=O)Nc2cc(C)cc(C)c2)ccn1`, in the series with HUVEC, the IC50 was 65 nM. On to `C[C@H]1C[C@H]2[C@@H]3CCC4=CC(=O)C=C[C@]4(C)[C@@]3(F)[C@@H](O)C[C@]2(C)[C@@]1(O)C(=O)COP(=O)(O)O` [BETAMETHASONE PHOSPHORIC ACID], for which the inhibition in vivo at 1 mg/kg in the series filed under Rattus norvegicus [3] was found to be 96%. For the compound `Cc1cc(C)cc(NC(=O)c2cccnc2SCc2ccnc(C#N)c2)c1`, the inhibition at 10 µM on CYP3A4 was 48%. The IC50 in the series with HUVEC worked out at 3.5 nM. For `Cc1cc(C)cc(NC(=O)c2cccnc2SCc2ccnc(NC(=O)CN(C)C)c2)c1`, in the series on HUVEC, the IC50 amounted to 22 nM.

For `CSc1cc(CSc2ncccc2C(=O)Nc2cc(C)cc(C)c2)ccn1`, at 10 µM the inhibition against CYP3A4 was 69%. The IC50 in the series on HUVEC is 100 nM. As to `CC(=O)Nc1cc(CSc2ncccc2C(=O)Nc2cc(C)cc(C)c2)ccn1`, 10 µM produced 20% inhibition against CYP3A4. In addition, the IC50 in the series with HUVEC is less than 0.91 nM. In the case of `COc1cc(CSc2ncccc2C(=O)Nc2cc(C)cc(C)c2)ccn1`, the IC50 in the series on HUVEC was found to be 100 nM.

Regarding `Cc1cc(C)cc(NC(=O)c2cccnc2SCc2ccnc(NC(=O)CO)c2)c1`, in the series on HUVEC, the IC50 stood at 6.6 nM. At CYP3A4, `Cc1cc(C)cc(NC(=O)c2cccnc2SCc2ccnc(F)c2)c1` returned an inhibition at 10 µM of 40%. In addition, in the series with HUVEC, the IC50 stood at 13 nM. The like results for `CN(C)CC(=O)Nc1cc(CSc2ncccc2C(=O)Nc2ccc(OC(F)(F)F)cc2)ccn1` were, in that order, 19% and 35 nM. As for `Cc1cc(C)cc(NC(=O)c2cccnc2SCc2ccnc(C)c2)c1`, in the series on HUVEC, the IC50 worked out at 68 nM. The same measure, in the same setting: for `Cc1cc(C)cc(NC(=O)c2cccnc2SCc2ccnc(N3CCOCC3)c2)c1` the value was 84 nM. For the compound `CN(C)CCNCC(=O)Nc1cc(CSc2ncccc2C(=O)Nc2ccc(OC(F)(F)F)cc2)ccn1`, the inhibition in vivo at 100 mg/kg in the series with B16 came to 79%. Moreover, at CYP3A4, the inhibition at 10 µM stood at 29%. Moreover, the IC50 in the series with HUVEC was 18 nM.

As to `Clc1ccc(Nc2nnc(Cc3ccncc3)c3ccccc23)cc1` [VATALANIB], the inhibition in vivo at 10 mg/kg in the series on Rattus norvegicus [2] stood at 23%.

Regarding `COC(=O)Nc1cc(CSc2ncccc2C(=O)Nc2cc(C)cc(C)c2)ccn1`, the IC50 with HUVEC was found to be 15 nM. For the compound `CNC(=O)c1cc(CSc2ncccc2C(=O)Nc2cc(C)cc(C)c2)ccn1`, the IC50 in the series with HUVEC turned out to be 18 nM. Compound `Cc1cc(C)cc(NC(=O)c2cccnc2SCc2ccnc(N)c2)c1` displayed an inhibition at 10 µM at CYP3A4 of 21%. The IC50 in the series with HUVEC was 5.8 nM. As for `CNC(=O)Nc1cc(CSc2ncccc2C(=O)Nc2cc(C)cc(C)c2)ccn1`, in the series on B16, the inhibition in vivo at 100 mg/kg worked out at 43%. The compound also returned an inhibition at 10 µM against CYP3A4 of 24%. The IC50 with HUVEC came to 8.8 nM. In the case of `CC(=O)Nc1cc(CSc2ncccc2C(=O)Nc2ccc(OC(F)(F)F)cc2)ccn1`, the inhibition at 10 µM on CYP3A4 stood at 38%. In the series on HUVEC, the IC50 was determined as 3.9 nM.

For `Cc1cc(C)cc(NC(=O)c2cccnc2SCc2cc[n+](C)cc2)c1`, the IC50 with HUVEC is more than 2000 nM. As to `O=C(CO)Nc1cc(CSc2ncccc2C(=O)Nc2ccc(OC(F)(F)F)cc2)ccn1`, in the series on B16, the inhibition in vivo at 100 mg/kg was found to be 85%. The same compound displayed an inhibition at 10 µM against CYP3A4 of 17%. Moreover, in the series on HUVEC, the IC50 is 7.4 nM. Consider `NCC(=O)Nc1cc(CSc2ncccc2C(=O)Nc2ccc(OC(F)(F)F)cc2)ccn1`, for which the IC50 with HUVEC was 49 nM.

In turn, `Cc1cc(C)cc(NC(=O)c2cccnc2SCc2ccnc(NC(=O)CN)c2)c1` gave an inhibition at 10 µM on CYP3A4 of 10%. Further, in the series on HUVEC, the IC50 worked out at 48 nM.
